According to ChEMBL document CHEMBL4665829, “Synthesis, Structure-Activity Relationship, and Antimalarial Efficacy of 6-Chloro-2-arylvinylquinolines” (J Med Chem, 2020):
Active and inactive are the calls of the source. The calls are words filed in the database; no cut-off is given here.

Assays:
Plasmodium falciparum [1] = assay: Antiplasmodial activity against chloroquine-resistant Plasmodium falciparum Dd2 infected in human erythrocytes assessed as reduction in microbial growth after 72 hrs by SYBR green I staining based fluorescence assay; assay type: functional, organism-based; details: Dd2, Erythrocyte
Summary of the method: (§1)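 SYBR Green I assay: twofold serial dilutions on P. falciparum cultures at 1% parasitemia, 1% hematocrit, 37 °C, 5% CO₂, 72 h, max 0.1% DMSO. DMSO and CQ as growth and inhibition controls. Plates frozen at −80 °C, thawed, lysed in Tris/saponin/EDTA/Triton buffer with 0.01% SYBR Green I, 1 h dark at room temperature. Fluorescence read at 485 ex/530 em. EC50 by nonlinear dose–response fit.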

Plasmodium falciparum [2] = assay: Antiplasmodial activity against chloroquine-sensitive Plasmodium falciparum 3D7 infected in human erythrocytes assessed as reduction in microbial growth after 72 hrs by SYBR green I staining based fluorescence assay; assay type: functional, organism-based; details: for EC50: 3D7, Erythrocyte; for Activity: Erythrocyte; summary of the method: as §1
[3] = Selectivity index, ratio of EC50 for cytotoxicity against human HepG2 cells to antiplasmodial activity against chloroquine-resistant Plasmodium falciparum Dd2; assay type: toxicity, cell-based; details: read-out: Ratio EC50
[4] = Resistant index, ratio of EC50 for antiplasmodial activity against chloroquine-resistant Plasmodium falciparum Dd2 to antiplasmodial activity against chloroquine-sensitive Plasmodium falciparum 3D7; assay type: functional
HepG2 = assay: Cytotoxicity against human HepG2 cells assessed as reduction in cell viability after 48 hrs by MTS assay; assay type: cell-based; details: HepG2, 48 h
Summary of the method: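 HepG2 cells were seeded at 2250 per well and grown 24 h at 37 °C, 5% CO₂. Serial dilutions starting at 25 μM were added for a further 48 h. MTS was then added for 3 h at 37 °C and absorbance read at 490 nm. EC₅₀ came from nonlinear dose–response fits.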

| SMILES | EC50 (Plasmodium falciparum [1]) [nM] | further results |
| --- | --- | --- |
| Clc1ccc2nc(/C=C/C=C/c3ccccc3)cc(NCCCCN3CCOCC3)c2c1 | 143 |  |
| COc1ccc2nc(CCc3ccncc3)cc(NCCN(C)C)c2c1 | 709 |  |
| Fc1ccc(/C=C/c2cc(Nc3ccc(N4CCCCC4)cc3)c3cc(Cl)ccc3n2)cc1 | 667 | EC50 (Plasmodium falciparum [2]): 155 nM |
| CN(C)CCNc1cc(/C=C/c2ccco2)nc2ccc(F)cc12 | 82.6 |  |
| Clc1ccc2nc(/C=C/c3ccncc3)cc(N3CCCC3)c2c1 | 1180 |  |
| Fc1ccc(/C=C/c2cc(NCCCCN3CCOCC3)c3cc(Cl)ccc3n2)nc1 | 73.1 |  |
| Fc1ccc(/C=C/c2cc(NCCN3CCCC3)c3cc(Cl)ccc3n2)cc1 | 92.3 |  |
| CN(C)CCNc1cc(/C=C/c2ccccc2F)nc2ccc(Cl)cc12 | 26 | selectivity ratio [3]: 186; Ratio EC50 [4]: 0.5; EC50 (HepG2): 4830 nM; EC50 (Plasmodium falciparum [2]): 55.9 nM |
| CN(C)CCNc1cc(/C=C/c2ccccc2)nc2ccccc12 | 80.7 |  |
| CN(C)CCNc1cc(/C=C/c2ccccn2)nc2ccc(Cl)cc12 | 67.5 |  |
| CN(C)CCNc1cc(/C=C/c2cc3ccccc3[nH]2)nc2ccc(Cl)cc12 | 95.9 | Ratio EC50 [4]: > 1.3 |
| Fc1ccc(/C=C/c2cc(NCCCCN3CCOCC3)c3cc(Cl)ccc3n2)c(F)c1 | 72.6 |  |
| FC(F)(F)c1cccc(/C=C/c2cc(NCCCCN3CCOCC3)c3cc(Cl)ccc3n2)c1 | 33.9 |  |
| COc1ccc2nc(/C=C/c3ccc([N+](=O)[O-])cc3)cc(NCCN(C)C)c2c1 | 28.6 |  |
| Clc1ccc2nc(/C=C/c3ccncc3)cc(N3CCOCC3)c2c1 | 3590 |  |
| CN(C)CCNc1cc(/C=C/c2ccncc2)nc2ccc(F)cc12 | 36.1 |  |
| COc1ccc2nc(/C=C/c3cccc([N+](=O)[O-])c3)cc(NCCN(C)C)c2c1 | 49.5 |  |
| Clc1ccc2nc(/C=C/c3ccccc3)cc(NCCN3CCCC3)c2c1 | 107 |  |
| COc1cc(/C=C/c2cc(NCCN(C)C)c3cc(F)ccc3n2)cc(OC)c1OC | 38.6 |  |
| COc1ccc2nc(/C=C/c3ccco3)cc(NCCN(C)C)c2c1 | 88.7 |  |
| Cc1cc(NCCCCN(C)C)c2cc(Cl)ccc2n1 | 1240 |  |
| FC(F)(F)c1cc(/C=C/c2cc(NCCCCN3CCOCC3)c3cc(Cl)ccc3n2)cc(C(F)(F)F)c1 | 108 |  |

| SMILES | EC50 (Plasmodium falciparum [1]) [nM] | further results |
| --- | --- | --- |
| COc1ccc2nc(/C=C/c3cccnc3)cc(NCCN(C)C)c2c1 | 71 |  |
| Fc1cc(F)cc(/C=C/c2cc(NCCCCN3CCOCC3)c3cc(Cl)ccc3n2)c1 | 185 |  |
| Clc1ccc2nc(/C=C/c3ccncc3)cc(NCCN3CCOCC3)c2c1 | 137 |  |
| CN(C)CCNc1cc(CCc2ccncc2)nc2ccc(Cl)cc12 | 259 |  |
| CN(C)CCCCNc1cc(/C=C/c2ccccc2)nc2ccc(Cl)cc12 | 68 |  |
| CN(C)CCNc1cc(/C=C/c2ccc([N+](=O)[O-])cc2)nc2ccccc12 | 47.9 |  |
| Fc1cc(/C=C/c2cc(NCCCCN3CCOCC3)c3cc(Cl)ccc3n2)cc(F)c1F | 130 |  |
| Clc1ccc2nc(/C=C/c3ccncc3)cc(N3CCN(c4ccccn4)CC3)c2c1 | 2570 | EC50 (Plasmodium falciparum [2]): 155 nM |
| COc1ccc2nc(/C=C/c3ccc(OC)c(OC)c3)cc(NCCN(C)C)c2c1 | 187 | Ratio EC50 [4]: > 1.3; Activity (Plasmodium falciparum [2]): Active |
| Fc1ccc(/C=C/c2cc(NCCCN3CCOCC3)c3cc(Cl)ccc3n2)cc1 | 40.8 |  |
| Cc1cc(NCCN(C)C)c2cc(Cl)ccc2n1 | 732 |  |
| COc1ccc2nc(/C=C/c3ccccc3)cc(NCCN(C)C)c2c1 | 41.2 | Ratio EC50 [4]: > 1.3; Activity (Plasmodium falciparum [2]): Active |
| N#Cc1ccc(/C=C/c2cc(N3CCOCC3)c3cc(Cl)ccc3n2)cc1 | 1010 |  |
| CN(C)CCNc1cc(/C=C/c2ccc(N(C)C)cc2)nc2ccc(Cl)cc12 | 88.3 | Ratio EC50 [4]: > 1.3 |
| CN(C)CCNc1cc(/C=C/c2cccs2)nc2ccc(F)cc12 | 111 |  |
| Fc1ccc(/C=C/c2cc(N3CCC(N4CCCCC4)CC3)c3cc(Cl)ccc3n2)cc1 | 487 | EC50 (Plasmodium falciparum [2]): 155 nM |
| COc1ccc2nc(/C=C/c3ccncc3)cc(NCCN(C)C)c2c1 | 38.8 |  |
| COc1ccc2nc(/C=C/c3cc(OC)c(OC)c(OC)c3)cc(NCCN(C)C)c2c1 | 74.2 | Ratio EC50 [4]: > 1.3; Activity (Plasmodium falciparum [2]): Active |
| CN(C)CCNc1cc(/C=C/c2cccc3ccccc23)nc2ccc(Cl)cc12 | 373 | Ratio EC50 [4]: > 1.3 |
| FC(F)(F)c1ccc(/C=C/c2cc(NCCCN3CCOCC3)c3cc(Cl)ccc3n2)cc1 | 84.8 |  |
| Fc1cc(F)c(F)c(/C=C/c2cc(NCCCCN3CCOCC3)c3cc(Cl)ccc3n2)c1 | 588 | Activity (Plasmodium falciparum [2]): Active |
| Clc1ccc2nc(/C=C/c3ccncc3)cc(NCCN3CCCC3)c2c1 | 67.7 |  |

| SMILES | EC50 (Plasmodium falciparum [1]) [nM] | further results |
| --- | --- | --- |
| COc1ccc(/C=C/c2cc(NCCN(C)C)c3cc(Cl)ccc3n2)cc1OC | 38.9 |  |
| CN1CCN(CCCCNc2cc(/C=C/c3ccccc3)nc3ccc(Cl)cc23)CC1 | 58.9 |  |
| Fc1cccnc1/C=C/c1cc(NCCCCN2CCOCC2)c2cc(Cl)ccc2n1 | 197 | Activity (Plasmodium falciparum [2]): Active |
| FC(F)(F)c1ccccc1/C=C/c1cc(NCCCCN2CCOCC2)c2cc(Cl)ccc2n1 | 104 |  |
| COc1ccc(/C=C/c2cc(NCCN(C)C)c3cc(OC)ccc3n2)cc1 | 43.6 |  |
| COc1ccc2nc(/C=C/c3cccs3)cc(NCCN(C)C)c2c1 | 80 |  |
| CN(C)CCNc1cc(/C=C/c2cccs2)nc2ccc(Cl)cc12 | 29.7 |  |
| CN1CCN(CCNc2cc(/C=C/c3ccncc3)nc3ccc(Cl)cc23)CC1 | 53.3 |  |
| Fc1ccc(/C=C/c2cc(NCCCCN3CCOCC3)c3cc(Cl)ccc3n2)cn1 | 54.6 | Activity (Plasmodium falciparum [2]): Active |
| CN(C)CCNc1cc(/C=C/c2cccnc2)nc2ccc(Cl)cc12 | 33.6 |  |
| Fc1ccc(/C=C/c2cc(N3CCOCC3)c3cc(Cl)ccc3n2)cc1 | 6750 |  |
| COc1ccc2nc(/C=C/c3ccccc3[N+](=O)[O-])cc(NCCN(C)C)c2c1 | 56.3 |  |
| COc1cc(/C=C/c2cc(NCCN(C)C)c3cc(Cl)ccc3n2)cc(OC)c1OC | 44.4 |  |
| CN(C)CCNc1cc(/C=C/c2cncnc2)nc2ccc(Cl)cc12 | 155 | Ratio EC50 [4]: > 1.3 |
| Fc1ccc(/C=C/c2cc(NCCN3CCOCC3)c3cc(Cl)ccc3n2)cc1 | 24.2 | selectivity ratio [3]: 711; Ratio EC50 [4]: 0.6; EC50 (HepG2): 17200 nM; EC50 (Plasmodium falciparum [2]): 41.8 nM |
| CN(C)CCCCNc1cc(/C=C/c2ccc([N+](=O)[O-])cc2)nc2ccc(Cl)cc12 | 52.5 |  |
| FC(F)(F)Oc1ccc(/C=C/c2cc(NCCCCN3CCOCC3)c3cc(Cl)ccc3n2)cc1 | 56.6 |  |
| CN(C)CCNc1cc(/C=C/c2ccc([N+](=O)[O-])cc2)nc2ccc(F)cc12 | 30.9 |  |
| CN1CCN(CCCCNc2cc(/C=C/c3ccc(F)cc3)nc3ccc(Cl)cc23)CC1 | 43 |  |
| Fc1cnccc1/C=C/c1cc(NCCCCN2CCOCC2)c2cc(Cl)ccc2n1 | 79.6 |  |
| CN(C)CCNc1cc(/C=C/c2ccc([N+](=O)[O-])cc2)nc2ccc(Cl)cc12 | 28.7 |  |
| CN(C)CCNc1cc(/C=C/c2nccs2)nc2ccc(Cl)cc12 | 240 |  |

| SMILES | EC50 (Plasmodium falciparum [1]) [nM] | further results |
| --- | --- | --- |
| CN(C)CCNc1cc(/C=C/c2ccc(F)cc2)nc2ccccc12 | 25.5 |  |
| CN1CCN(CCCCNc2cc(/C=C/c3ccncc3)nc3ccc(Cl)cc23)CC1 | 33.4 | selectivity ratio [3]: 251; Ratio EC50 [4]: 0.9; EC50 (HepG2): 8380 nM; EC50 (Plasmodium falciparum [2]): 36.1 nM |
| CN(C)CCNc1cc(/C=C/c2ccco2)nc2ccc(Cl)cc12 | 37 |  |
| CN(C)CCNc1cc(/C=C/C2CCCCC2)nc2ccc(Cl)cc12 | 394 | Ratio EC50 [4]: > 1.3 |
| CN(C)CCCCNc1cc(/C=C/c2ccc(F)cc2)nc2ccc(Cl)cc12 | 51.2 |  |
| Fc1ccc(/C=C/c2cc(N3CCCC3)c3cc(Cl)ccc3n2)cc1 | 428 |  |
| COc1ccc2nc(C)cc(NCCN(C)C)c2c1 | 5520 |  |
| Fc1cc(F)c(/C=C/c2cc(NCCCCN3CCOCC3)c3cc(Cl)ccc3n2)cc1F | 197 | Activity (Plasmodium falciparum [2]): Active |
| Fc1ccc(/C=C/C=C/c2cc(NCCCCN3CCOCC3)c3cc(Cl)ccc3n2)cc1 | 96.5 |  |
| CN(C)CCNc1cc(/C=C/c2ccc(F)cc2)nc2ccc(F)cc12 | 30.9 |  |
| CN(C)CCNc1cc(/C=C/c2ccccc2)nc2ccc(F)cc12 | 21 |  |
| COc1ccc2nc(/C=C/c3cc(NCCN(C)C)c4cc(Cl)ccc4n3)ccc2c1 | 281 | Ratio EC50 [4]: > 1.3 |
| CN(C)CCNc1cc(/C=C/c2ccccc2)nc2ccc(Cl)cc12 | 22.4 |  |
| COc1ccc(/C=C/c2cc(NCCN(C)C)c3cc(Cl)ccc3n2)cc1 | 34.8 |  |
| Clc1ccc2nc(-c3ccncc3)cc(NCCCCN3CCOCC3)c2c1 | 796 |  |
| Clc1ccc2nc(-c3ccccc3)cc(NCCCCN3CCOCC3)c2c1 | 423 |  |
| Fc1ccc(/C=C/c2cc(N3CCN(c4ccccn4)CC3)c3cc(Cl)ccc3n2)cc1 | 3300 | EC50 (Plasmodium falciparum [2]): 155 nM |
| COc1ccc(/C=C/c2cc(NCCN(C)C)c3cc(F)ccc3n2)cc1OC | 41.1 |  |
| COc1ccc2nc(/C=C/c3ccccn3)cc(NCCN(C)C)c2c1 | 1030 |  |
| COc1ccc2nc(/C=C/c3ccc(F)cc3)cc(NCCN(C)C)c2c1 | 32.9 |  |
| Clc1ccc2nc(/C=C/c3ccncc3)cc(Nc3ccc(N4CCCCC4)cc3)c2c1 | 793 | EC50 (Plasmodium falciparum [2]): 155 nM |
| COc1ccc(/C=C/c2cc(NCCN(C)C)c3cc(F)ccc3n2)cc1 | 37.8 |  |
